Key:
[1] = Chemical stability of the compound in 1% HCl assessed as compound remaining at 1 min by HPLC analysis; type: physicochemical; conditions: read-out: Stability
Method in brief: (§1)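 Compound (1 mg) dissolved in MeOH (0.5 mL), 1% HCl (0.2 mL) added, shaken at room temperature. Remaining compound measured by reversed-phase HPLC (ODS2 column, 30% water/70% MeOH) as area % purity at the stated time.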

[2] = Chemical stability of the compound in 1% HCl assessed as compound remaining at 30 min by HPLC analysis; type: physicochemical; conditions: read-out: Stability; method in brief: as §1
[3] = system: Human immunodeficiency virus 1; assay: Antiviral activity against HIV1 RTMDR in human […] cells after 48 hrs by luciferase reporter gene assay; type: functional, organism-based; conditions: Human immunodeficiency virus 1, RTMDR
Method in brief: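 Single-round infection of TZM-bl cells with 200 TCID50 virus plus test sample in eight fourfold dilutions; 48 h incubation, then Bright Glo luciferase read. Highest tested concentration 20 μM.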

[4] = system: Human immunodeficiency virus 1; assay: Antiviral activity against HIV 1 NL4-3 infected in human TZM-bl cells after 48 hrs by luciferase reporter gene assay; type: functional, organism-based; conditions: Human immunodeficiency virus 1, NL4-3, TZM-bl
Method in brief: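 Single-round infection of TZM-bl cells with HIV-1 NL4-3 at 200 TCID50, in the presence of eight fourfold serial dilutions of compound. After 48 h, luciferase was read as RLU. Highest concentration tested was 20 μM.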

[5] = Ratio of CC50 for human TZM-bl cells to EC50 for HIV 1 RTMDR infected in human TZM-bl cells
[6] = Cytotoxicity against human TZM-bl cells assessed as cell viability; type: cell-based
Method in brief: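 TZM-bl cells (1 × 10^5 cells/mL) exposed to various compound concentrations in parallel with the antiviral assay timing. Averaged from at least three independent experiments.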

[7] = Ratio of CC50 for human TZM-bl cells to EC50 for HIV 1 NL4-3 infected in human TZM-bl cells

SMILES | remaining at […] [1] | remaining at 0.5 h [2] | EC50 [3] | EC50 [4] | Ratio CC50/EC50 [5] | CC50 [6] | Ratio CC50/EC50 [7]
Cc1cc(=O)oc2c3c(ccc12)OC(C)(C)[C@H](OC(=O)[C@@]12CC[C@@](C)(C(=O)O1)C2(C)C)[C@@H]3OC(=O)[C@@]12CC[C@@](C)(C(=O)O1)C2(C)C | 100% | 64% | – | – | – | – | –
CCOc1ccc2c(=O)cc(CC)oc2c1CN1CCN(C(=O)C(=O)c2cccs2)CC1 | – | – | 16.9 µM | > 22 µM | 1.3 | > 22 µM | –
CCOc1ccc2c(=O)cc(CC)oc2c1CN1CCN(C(=O)C(=O)c2ccccc2)CC1 | – | – | 16.3 µM | 16.7 µM | >1.37 | > 22.3 µM | >1.33
CCOc1ccc2c(=O)cc(CC)oc2c1CN1CCN(C(=O)C(=O)c2c[nH]c3ccccc23)CC1 | – | – | > 20.5 µM | > 20.5 µM | – | > 20.5 µM | –
CCc1cc(=O)c2ccc(OCc3cccc(C(=O)OC)c3)c(COC(=O)C34CCC(C)(C(=O)O3)C4(C)C)c2o1 (configuration not stated) | – | – | – | 0.93 µM | – | > 36.5 µM | 39.2
CCc1cc(=O)c2ccc(OCc3cc(OC)cc(OC)c3)c(COC(=O)C34CCC(C)(C(=O)O3)C4(C)C)c2o1 (configuration not stated) | – | – | – | 22.2 µM | – | > 36.3 µM | 1.64
CCc1cc(=O)c2ccc3c(c2o1)[C@@H](OC(=O)C12CCC(C)(C(=O)O1)C2(C)C)[C@@H](OC(=O)C12CCC(C)(C(=O)O1)C2(C)C)C(C)(C)O3 (some centres not stated) | 100% | 91% | 0.2 µM | 0.12 µM | 71.25 | 14.2 µM | 118.75

From ChEMBL document CHEMBL1828520, “Anti-AIDS agents 86. Synthesis and anti-HIV evaluation of 2',3'-seco-3'-nor DCP and DCK analogues” (Eur J Med Chem, 2011)
